# Assay results reported in ChEMBL document CHEMBL1134486, “Synthesis and biological evaluation of purine-containing butenolides” (J Med Chem, 2001).
# How the values were obtained:
# [1] = test system: HeLa; assay: Ability to inhibit cytopathogenicity of thymidine kinase-deficient (TK-) strain of Varicella zoster virus (YS/R) in HeLa cell culture; format: functional, cell-based; settings: Homo sapiens
# In short: (§1)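 Inhibition of virus-induced cytopathogenicity measured in HeLa cell culture; IC50 derived by linear regression, mean of duplicate determinations.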
# [2] = Anticancer activity carried out in vitro against human T-lymphocyte Molt4/C8; format: functional, cell-based; settings: MOLT-4
# In short: (§2)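 Cells grown in DMEM with 10% FBS, 2.0 mM glutamine, penicillin/streptomycin, 5% CO2, 37 °C; exponential-phase cells (200 cells/mL) given compounds at various concentrations, counted at 24, 48, 72 h; IC50 for 50% proliferation inhibition at 72 h from dose-response curves of two independent experiments.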
# [3] = test system: P388; assay: Anticancer activity carried out in vitro against murine leukemia P388; format: functional, cell-based; settings: Mus musculus; in short: as §2
# [4] = test system: HeLa; assay: Concentration required to cause microscopically visible change or disruption in about 50% of cell sheet of HeLa cells; format: functional, cell-based, Homo sapiens
# In short: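 HeLa cells exposed to compounds at different concentrations; toxicity scored as morphological change, value is concentration causing microscopically visible change or disruption in about 50% of the cell sheet; mean of duplicate determinations.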
# [5] = test system: HeLa; assay: Ability to inhibit cytopathogenicity of thymidine kinase-positive(TK+) strain of Varicella zoster virus (YS) in HeLa cell culture; format: functional, cell-based; settings: Homo sapiens; in short: as §1
# [6] = test system: L1210; assay: Anticancer activity carried out in vitro against murine leukemia L1210; format: functional, cell-based; settings: Mus musculus; in short: as §2
# [7] = test system: HeLa; assay: Ability to inhibit cytopathogenicity of herpes simplex type 1 virus (KOS) in HeLa cell culture; format: functional, cell-based; settings: Homo sapiens; in short: as §1
# [8] = test system: MCF7; assay: Anticancer activity carried out in vitro against breast carcinoma MCF-7; format: functional, cell-based; settings: Homo sapiens; in short: as §2
# [9] = Anticancer activity carried out in vitro against human T-lymphocyte CEM/0; format: functional; settings: CCRF-CEM; in short: as §2
# [10] = test system: HeLa; assay: Ability to inhibit cytopathogenicity of herpes simplex type 2 virus (G) in HeLa cell culture; settings: Homo sapiens
# [11] = target: T1, Adenosine deaminase (Bos taurus, UniProt P56658); assay: Rate of deamination in the presence of calf mucosal adenosine deaminase (ADA)
# T1 sequence (P56658 whole entry): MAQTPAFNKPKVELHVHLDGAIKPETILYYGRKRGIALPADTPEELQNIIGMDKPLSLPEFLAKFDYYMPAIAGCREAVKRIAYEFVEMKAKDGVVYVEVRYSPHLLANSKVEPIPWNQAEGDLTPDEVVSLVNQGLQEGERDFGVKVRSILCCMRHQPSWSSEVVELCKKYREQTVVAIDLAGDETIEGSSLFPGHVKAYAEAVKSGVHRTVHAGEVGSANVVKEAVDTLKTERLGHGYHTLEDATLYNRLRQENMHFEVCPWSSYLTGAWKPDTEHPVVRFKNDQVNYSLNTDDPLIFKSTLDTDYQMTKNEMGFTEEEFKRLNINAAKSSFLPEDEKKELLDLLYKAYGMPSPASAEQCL
# In short: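 Deamination rates followed with calf mucosal ADA (EC 3.5.4.4) in buffer solutions; Km and Vmax relative to adenosine as substrate; inhibition (Ki) assessed with adenosine as substrate.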
IC50 [1] [µM],IC50 [2] [µM],IC50 [3] [µM],"IC50 ([4]; Homo sapiens, HeLa) [µM]",IC50 [5] [µM],IC50 [6] [µM],IC50 [7] [µM],IC50 [8] [µM],IC50 [9] [µM],IC50 [10] [µM],IC50 ([4]; hela) [µM],Ki [11] [µM],SMILES
34.7,> 120,> 120,17,37.5,> 120,28.4,> 120,> 120,,,,O=C1O/C(=C/Cn2cnc3c(Cl)ncnc32)C(OCc2ccc([N+](=O)[O-])cc2)=C1OCc1ccc([N+](=O)[O-])cc1
> 128,> 120,> 120,149,> 128,> 120,> 128,> 120,> 120,,,,COC1=C(OC)C(O)(CCn2cnc3c(Cl)ncnc32)OC1=O (racemic)
0.89,6.16,7.42,20.2,6.32,6.03,7.24,14.2,5.04,,,,COC1=C(OCc2ccc([N+](=O)[O-])cc2)C(=O)O/C1=C/Cn1cnc2c(Cl)ncnc21
1.03,7.35,6.49,19.3,4.4,5.81,9.83,15.4,3.98,,,,COC1=C(OCc2ccc([N+](=O)[O-])cc2)/C(=C\Cn2cnc3c(Cl)ncnc32)OC1=O
26.4,,,254,8.71,,0.11,,,0.19,,,Nc1nc2c(ncn2COCCO)c(=O)[nH]1 [ACYCLOVIR]
,,,,,,,,,,132,,COC1=C(OC)C(O)(CCn2cnc3c(Cl)ncnc32)OC1=O (stereo in doubt; (-)-4)
> 128,> 120,> 120,157,> 128,> 120,> 128,> 120,> 120,,,> 800,COC1=C(OC)C(O)(CCn2cnc3c(N)ncnc32)OC1=O (stereo not given)
5.03,12.5,14.3,28.1,10.2,16.2,13.2,90.1,96,,,,COC1=C(OC)/C(=C/C(n2cnc3c(Cl)ncnc32)P(=O)(OC)OC)OC1=O (stereo not given)
,0.65,0.14,,,0.17,,1.03,0.78,,,,Nc1ccn([C@@H]2O[C@H](CO)[C@@H](O)[C@@H]2O)c(=O)n1 [CYTARABINE]
1.62,5.97,8.12,23.4,5.92,4.52,10.9,16.9,4.71,,,,COC1=C(OC)/C(=C/Cn2cnc3c(Cl)ncnc32)OC1=O
6.07,78.5,2.67,42.4,12.8,93.4,14.5,> 120,84.5,,,316,COC1=C(OC)/C(=C/Cn2cnc3c(N)ncnc32)OC1=O
